Measurements taken from ChEMBL document CHEMBL1153959, “QSAR analysis of pyrazolidine-3,5-diones derivatives as Dyrk1A inhibitors” (Bioorg Med Chem Lett, 2009).

How the values were obtained:
[1] = molecular target: Dual specificity tyrosine-phosphorylation-regulated kinase 1A (Mus musculus) (UniProt Q61214); test: Inhibition of Dyrk1 autophosphorylation
[2] = molecular target: Mitogen-activated protein kinase 10 (Homo sapiens) (UniProt P53779); test: Inhibition of human JNK3 at 10 uM; parameters: scale not given: the % may be the effect or the level left
Sequence of Mitogen-activated protein kinase 10 (Homo sapiens) (P53779 whole entry): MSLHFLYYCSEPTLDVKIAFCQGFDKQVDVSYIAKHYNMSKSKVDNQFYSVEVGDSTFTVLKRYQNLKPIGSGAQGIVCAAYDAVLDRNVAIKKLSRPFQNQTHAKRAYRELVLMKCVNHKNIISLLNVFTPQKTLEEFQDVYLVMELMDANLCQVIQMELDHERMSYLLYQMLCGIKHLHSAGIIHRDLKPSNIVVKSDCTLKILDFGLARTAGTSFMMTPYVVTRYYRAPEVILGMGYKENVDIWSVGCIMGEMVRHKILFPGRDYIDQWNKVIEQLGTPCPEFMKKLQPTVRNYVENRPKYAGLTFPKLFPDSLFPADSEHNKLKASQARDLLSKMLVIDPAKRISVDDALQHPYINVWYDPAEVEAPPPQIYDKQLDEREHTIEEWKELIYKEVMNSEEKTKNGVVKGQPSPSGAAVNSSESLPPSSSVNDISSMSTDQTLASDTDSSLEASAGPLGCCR
In short: (§1)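 Each human kinase was assayed with ATP at that kinase's own Km value. Activity was expressed as a percentage of control incubations run without inhibitor. Values are means of duplicate determinations with SD.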

[3] = molecular target: Cyclin-dependent kinase 5/CDK5 activator 1 (Homo sapiens) (UniProt Q00535+Q15078); test: Inhibition of human CDK5/p35 at 10 uM; assay type: protein-complex assay; parameters: scale not given: the % may be the effect or the level left
Sequence of Cyclin-dependent kinase 5/CDK5 activator 1 (Homo sapiens) (Q00535 whole entry): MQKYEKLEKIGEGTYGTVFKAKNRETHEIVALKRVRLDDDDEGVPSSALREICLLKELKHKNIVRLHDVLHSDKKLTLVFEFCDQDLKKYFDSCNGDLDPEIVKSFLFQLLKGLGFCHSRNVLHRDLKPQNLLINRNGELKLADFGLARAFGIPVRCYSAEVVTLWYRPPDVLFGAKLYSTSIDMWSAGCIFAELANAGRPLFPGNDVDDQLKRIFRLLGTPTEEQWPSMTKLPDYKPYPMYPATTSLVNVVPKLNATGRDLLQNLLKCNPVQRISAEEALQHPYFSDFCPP
Sequence of Cyclin-dependent kinase 5/CDK5 activator 1 (Homo sapiens) (Q15078 99-307 partner limits assumed): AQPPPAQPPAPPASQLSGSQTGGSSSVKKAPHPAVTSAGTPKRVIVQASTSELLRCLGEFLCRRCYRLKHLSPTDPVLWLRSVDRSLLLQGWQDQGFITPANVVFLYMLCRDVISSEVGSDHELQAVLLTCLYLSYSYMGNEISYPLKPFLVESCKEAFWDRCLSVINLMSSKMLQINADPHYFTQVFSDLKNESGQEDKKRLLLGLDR
In short: as §1

[4] = molecular target: Protein kinase C alpha type (Homo sapiens) (UniProt P17252); test: Inhibition of human PKCalpha at 10 uM; parameters: scale not given: the % may be the effect or the level left
In short: as §1

[5] = molecular target: MAP kinase-activated protein kinase 2 (Homo sapiens) (UniProt P49137); test: Inhibition of human MAPK2 at 10 uM; parameters: scale not given: the % may be the effect or the level left
Sequence of MAP kinase-activated protein kinase 2 (Homo sapiens) (P49137 whole entry, looked up): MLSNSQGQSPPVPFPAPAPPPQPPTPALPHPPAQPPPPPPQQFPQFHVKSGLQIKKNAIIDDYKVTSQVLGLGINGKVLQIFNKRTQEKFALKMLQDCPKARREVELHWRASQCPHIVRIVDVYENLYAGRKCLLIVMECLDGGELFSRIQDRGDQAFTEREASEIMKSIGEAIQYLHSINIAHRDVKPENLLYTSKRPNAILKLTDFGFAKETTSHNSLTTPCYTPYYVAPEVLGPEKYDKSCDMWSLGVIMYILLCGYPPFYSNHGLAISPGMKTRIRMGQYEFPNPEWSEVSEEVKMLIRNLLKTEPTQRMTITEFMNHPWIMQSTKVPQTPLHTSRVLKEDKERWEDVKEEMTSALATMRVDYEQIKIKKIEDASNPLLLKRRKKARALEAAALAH
In short: as §1

[6] = molecular target: Glycogen synthase kinase-3 beta (Homo sapiens) (UniProt P49841); test: Inhibition of human GSK3-beta at 10 uM; parameters: scale not given: the % may be the effect or the level left
Sequence of Glycogen synthase kinase-3 beta (Homo sapiens) (P49841 whole entry, looked up): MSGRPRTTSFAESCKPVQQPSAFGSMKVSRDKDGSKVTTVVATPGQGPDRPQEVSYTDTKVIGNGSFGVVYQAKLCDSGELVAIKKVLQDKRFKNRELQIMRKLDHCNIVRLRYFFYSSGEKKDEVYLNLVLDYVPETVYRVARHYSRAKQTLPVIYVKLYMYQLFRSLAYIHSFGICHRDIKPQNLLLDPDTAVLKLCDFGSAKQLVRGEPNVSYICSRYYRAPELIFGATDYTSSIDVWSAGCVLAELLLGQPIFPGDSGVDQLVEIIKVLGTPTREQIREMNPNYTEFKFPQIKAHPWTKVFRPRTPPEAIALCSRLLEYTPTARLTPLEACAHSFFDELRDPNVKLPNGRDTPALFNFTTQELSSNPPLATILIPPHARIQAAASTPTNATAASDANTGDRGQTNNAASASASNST
In short: as §1

Homo sapiens = species: Homo sapiens; test: Inhibition of human PKA at 10 uM; parameters: scale not given: the % may be the effect or the level left
In short: as §1

[7] = molecular target: Dual specificity protein kinase CLK3 (Homo sapiens) (UniProt P49761); test: Inhibition of human CLK3 at 10 uM; parameters: scale not given: the % may be the effect or the level left
Sequence of Dual specificity protein kinase CLK3 (Homo sapiens) (P49761 whole entry, looked up): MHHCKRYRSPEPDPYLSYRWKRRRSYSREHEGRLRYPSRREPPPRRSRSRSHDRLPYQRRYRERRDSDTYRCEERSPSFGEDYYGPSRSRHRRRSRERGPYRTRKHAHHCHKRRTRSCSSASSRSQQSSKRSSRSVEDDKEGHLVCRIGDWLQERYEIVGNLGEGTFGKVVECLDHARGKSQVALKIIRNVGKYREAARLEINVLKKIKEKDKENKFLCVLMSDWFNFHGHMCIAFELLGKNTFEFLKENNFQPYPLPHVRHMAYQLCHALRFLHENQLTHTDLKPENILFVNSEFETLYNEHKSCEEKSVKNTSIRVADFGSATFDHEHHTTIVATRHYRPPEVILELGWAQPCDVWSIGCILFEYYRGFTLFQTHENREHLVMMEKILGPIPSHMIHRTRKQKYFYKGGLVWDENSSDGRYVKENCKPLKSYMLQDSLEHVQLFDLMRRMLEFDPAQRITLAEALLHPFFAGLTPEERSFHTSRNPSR
In short: as §1

[8] = molecular target: T1, Dual specificity tyrosine-phosphorylation-regulated kinase 2 (Homo sapiens) (UniProt Q92630); test: Inhibition of human DYRK2 at 10 uM; parameters: scale not given: the % may be the effect or the level left
T1 sequence (whole entry): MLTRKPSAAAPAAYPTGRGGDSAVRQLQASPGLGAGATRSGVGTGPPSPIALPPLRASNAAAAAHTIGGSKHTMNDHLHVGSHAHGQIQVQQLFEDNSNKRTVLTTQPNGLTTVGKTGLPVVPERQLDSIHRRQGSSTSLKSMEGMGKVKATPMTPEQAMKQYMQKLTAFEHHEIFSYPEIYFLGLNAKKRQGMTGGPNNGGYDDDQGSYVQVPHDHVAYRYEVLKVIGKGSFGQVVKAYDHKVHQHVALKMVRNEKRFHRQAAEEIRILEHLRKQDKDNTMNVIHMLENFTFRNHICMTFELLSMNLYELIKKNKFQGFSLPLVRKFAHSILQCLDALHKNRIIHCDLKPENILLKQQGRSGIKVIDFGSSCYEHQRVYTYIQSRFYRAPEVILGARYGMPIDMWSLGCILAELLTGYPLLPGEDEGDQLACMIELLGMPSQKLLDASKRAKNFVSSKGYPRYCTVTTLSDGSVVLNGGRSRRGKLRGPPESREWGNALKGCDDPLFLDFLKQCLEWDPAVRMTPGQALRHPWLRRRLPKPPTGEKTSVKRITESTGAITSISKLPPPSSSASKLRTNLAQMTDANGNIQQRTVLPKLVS
In short: as §1

| IC50 [1] [µM] | Compound | other results |
| --- | --- | --- |
| 20 | COc1cc(/C=C2\C(=O)NN(c3ccc(Cl)c(Cl)c3)C2=O)cc(OC)c1 | – |
| 15 | O=C1NN(c2ccc(Cl)c(Cl)c2)C(=O)/C1=C/c1cccc(Cl)c1Cl | – |
| > 50 | COc1ccc(N2NC(=O)/C(=C\c3ccccc3OC)C2=O)cc1 | – |
| 20 | O=C1NN(c2ccc(Cl)c(Cl)c2)C(=O)/C1=C/c1ccc(Cl)cc1 | – |
| 20 | O=C1NN(c2ccc(Cl)c(Cl)c2)C(=O)/C1=C/c1ccccc1Cl | – |
| > 50 | COc1cccc(/C=C2\C(=O)NN(c3ccc(Cl)c(Cl)c3)C2=O)c1 | – |
| > 50 | O=C1NN(c2ccc(Cl)c(Cl)c2)C(=O)/C1=C/c1ccccc1 | – |
| > 50 | O=C1NN(c2ccc(Cl)c(Cl)c2)C(=O)/C1=C/c1c(Cl)cccc1Cl | – |
| 0.6 | COc1cc(/C=C2\C(=O)NN(c3ccc(C#N)cc3)C2=O)ccc1O | Activity [2]: 93%; Activity [3]: 104%; Activity [4]: 77%; Activity [5]: 110%; Activity [6]: 76%; Activity (Homo sapiens): 69%; Activity [7]: 93%; Activity [8]: 78% |
| > 50 | COc1ccc(/C=C2\C(=O)NN(c3ccc(Cl)c(Cl)c3)C2=O)cc1O | – |
| > 50 | COc1ccccc1/C=C1\C(=O)NN(c2ccc(Cl)c(Cl)c2)C1=O | – |
| > 50 | COc1ccc(/C=C2\C(=O)NN(c3ccc(Cl)c(Cl)c3)C2=O)cc1OC | – |
| > 50 | COc1ccc(/C=C2\C(=O)NN(c3ccc(Cl)c(Cl)c3)C2=O)cc1 | – |
| > 50 | COc1ccc(N2NC(=O)/C(=C\c3cc(OC)c(O)c(OC)c3)C2=O)cc1 | – |
| > 50 | O=C1NN(c2ccc(Cl)c(Cl)c2)C(=O)/C1=C/c1ccccc1F | – |
| > 50 | COc1ccc(N2NC(=O)/C(=C\c3cccc(Cl)c3Cl)C2=O)cc1 | – |
| > 50 | COc1cc(/C=C2\C(=O)NN(c3ccc(Cl)c(Cl)c3)C2=O)cc(OC)c1O | – |

| IC50 [1] [µM] | Compound | other results |
| --- | --- | --- |
| > 50 | COc1ccc(N2NC(=O)/C(=C\c3ccc(OC)c(O)c3)C2=O)cc1 | – |
| > 50 | COc1ccc(/C=C2\C(=O)NN(c3ccc(C#N)cc3)C2=O)cc1O | – |
| 5 | O=C1NN(c2ccc(Cl)c(Cl)c2)C(=O)/C1=C/c1ccc(F)c(F)c1 | – |
| > 50 | COc1ccc(N2NC(=O)/C(=C\c3cccc(OC)c3)C2=O)cc1 | – |
| > 50 | COc1ccc(N2NC(=O)/C(=C\c3cc(O)cc(O)c3)C2=O)cc1 | – |
| 0.6 | O=C1NN(c2ccc(Cl)c(Cl)c2)C(=O)/C1=C/c1ccc(O)c([N+](=O)[O-])c1 | Activity [2]: 94%; Activity [3]: 91%; Activity [4]: 82%; Activity [5]: 105%; Activity [6]: 102%; Activity (Homo sapiens): 72%; Activity [7]: 75%; Activity [8]: 17% |
| > 50 | COc1ccc(N2NC(=O)/C(=C\c3ccccc3F)C2=O)cc1 | – |
| > 50 | COc1ccc(/C=C2\C(=O)NN(c3ccc(Cl)c(Cl)c3)C2=O)c(OC)c1 | – |
| > 50 | O=C1NN(c2ccc(Cl)c(Cl)c2)C(=O)/C1=C/c1ccccc1[N+](=O)[O-] | – |
| > 50 | COc1ccccc1/C=C1\C(=O)NN(c2ccc(F)cc2)C1=O | – |
| > 50 | O=C1NN(c2ccc(Cl)c(Cl)c2)C(=O)/C1=C/c1cc(O)cc(O)c1 | – |
| > 50 | COc1ccc(N2NC(=O)/C(=C\c3cc(OC)cc(OC)c3)C2=O)cc1 | – |
| 2.5 | O=C1NN(c2ccc(Cl)c(Cl)c2)C(=O)/C1=C/c1ccc(O)cc1 | – |
| 40 | COc1ccccc1/C=C1\C(=O)NN(c2ccc(C#N)cc2)C1=O | – |
| 1.2 | COc1ccc(N2NC(=O)/C(=C\c3ccc(O)c(OC)c3)C2=O)cc1 | – |
| 2.5 | COc1cc(/C=C2\C(=O)NN(c3ccc(Cl)c(Cl)c3)C2=O)ccc1O | – |
